11 molecules from ChEMBL document CHEMBL1799922, “Synthesis and antimycobacterial activity of prodrugs of indeno[2,1-c]quinoline derivatives” (Eur J Med Chem, 2011) can be followed below.

By MIC is commonly meant the lowest concentration that inhibits growth of the organism. By half-life is commonly meant the time needed for the level to fall by half in the phase considered. For orientation: logD means lipophilicity at a set pH, counting ionised and neutral species.

The subject of series [1] is Mycobacterium tuberculosis. Put plainly: Antimicrobial activity against Mycobacterium tuberculosis H37Rv ATCC 27294 after 16 to 24 hrs by microplate alamar blue assay. The class given is functional. In outline: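 M. tuberculosis H37Rv inoculum 2×10^5 cfu/mL (100 µL) added to twofold dilutions in Middlebrook 7H12 medium; final test range 128 µM to 0.5 µM from 12.8 mM DMSO stocks. Incubated 37 °C; day 7 Tween 80 plus Alamar Blue added, further 16-24 h at 37 °C. Fluorescence ex 530/em 590 nm; MIC = lowest concentration giving >90% fluorescence reduction versus replicate bacteria-only controls. Rifampin, isoniazid controls.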
For orientation: The colour change of resazurin is a common sign of viable cells or microbes.

Series [2] can be described thus: Cytotoxicity against human U937 cells assessed as cell viability at 1.25 ug/ml after 72 hrs by MTT assay. The note with it: read-out: Activity. It is filed as cell-based, U-937. The essentials:
(§1)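 U937 human monocytic cells plated at 1 × 10^5 cells/mL and allowed to adhere for 1 h at 37 °C in 5% CO2. Non-adherent cells were washed off with RPMI 1640. Adherent cells were exposed to compound in triplicate, with medium alone as the live control and 3% Tween 20 as the dead control. MTT (5 mg/mL in PBS) was then added for 3 h at 37 °C. Formazan was dissolved in 0.4 M HCl/isopropanol and absorbance read at 600 nm. Results are expressed as % cell viability.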

Series [3] in a line: Cytotoxicity against human U937 cells assessed as cell viability at 5 ug/ml after 72 hrs by MTT assay. The class given is cell-based, U-937. To be noted: read-out: Activity. In outline:
as §1

Series [4] in a line: Cytotoxicity against human U937 cells assessed as cell viability at 10 ug/ml after 72 hrs by MTT assay. It is filed as cell-based, U-937. The note with it: read-out: Activity. The essentials: as §1
Background: Tetrazolium assays rely on reduction of a dye to a coloured formazan, in cell work by metabolically active cells.

Series [5] can be described thus: Cytotoxicity against human U937 cells assessed as cell viability at 20 ug/ml after 72 hrs by MTT assay. The class given is cell-based, U-937. The note with it: read-out: Activity. The essentials: as §1
The subject of another series is Serum. Briefly: Stability of the compound in 80% human blood serum assessed as hydrolysis to 2-bromo-6-(1H-imidazol-1-yl)-7H-indeno[2,1-c]quinolin-7-one oxime at 1 mg after 24 hrs at 37 degC by LC-MS analysis. Set-up: scale not given: the % may be the effect or the level left. It is filed as ADME, cell-free. In outline: (§2)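 Enzymatic hydrolysis: 1 mg prodrug dissolved in 1 mL ethanol, then 200 µL preheated human blood serum diluted to 80% with 0.16 M phosphate buffer (pH 7.4) was added. Samples were kept at 37 °C (24 h) and centrifuged 10 min at 10,000 rpm. Remaining prodrug in the supernatant was monitored by TLC and LC-MS. t1/2 is the time to 50% hydrolysis.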

Series [6] is described as follows: Stability of the compound in 10% aqueous ammonia buffer at pH 8 assessed as hydrolysis to 2-bromo-6-(1H-imidazol-1-yl)-7H-indeno[2,1-c]quinolin-7-one oxime at 1 mg at 37 degC by LC-MS analysis. It is filed as physicochemical. Set-up: scale not given: the % may be the effect or the level left. In outline:
(§3)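 Chemical hydrolysis: 1 mg prodrug dissolved in 1 mL of 10% aqueous ammonia in methanol (pH 8) and held in a thermostatted water bath at 37 °C, up to 24 h. Conversion to the parent oxime was followed by TLC and LC-MS. t1/2 is the time to 50% hydrolysis.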

The nature of series [7]: Half life in human blood serum by LC-MS analysis. It is filed as ADME, cell-free, Plasma. In outline: as §2
Series [8] can be described thus: Half life in 10% aqueous ammonia buffer at pH 8 assessed as hydrolysis to 2-bromo-6-(1H-imidazol-1-yl)-7H-indeno[2,1-c]quinolin-7-one oxime at 37 degC by LC-MS analysis. The class given is physicochemical. In outline: as §3
Series [9] can be described thus: Octanol-water partition coefficient, log P of the compound at pH 7.4 at room temperature by UV spectrophotometric analysis. The class given is physicochemical. In outline: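 Shake-flask method at room temperature: 1-octanol and phosphate buffer (pH 7.4) were pre-saturated by shaking for 24 h. Compound at 10^-4 M in equal volumes of both phases was shaken vigorously for 1 h, left to stand 15 min, then centrifuged 10 min at 10,000 rpm. UV absorbance of each phase was read at 280 nm against blanks, and P was taken as the octanol/water absorbance ratio.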

Series [10] can be described thus: Selectivity index, ratio CC50 for human U937 cells to MIC for Mycobacterium tuberculosis H37Rv ATCC 27294. The class given is functional, U-937.

Converted amounts (≈) assume the structure as drawn.

The molecule `CC(C)(C)OC(=O)NCC(=O)O/N=C1\c2ccccc2-c2c1c(N1CCN(c3ccccn3)CC1)nc1ccc(Br)cc21` gave an MIC in series [1] of 1.55 mg/L (≈ 2.41 µM). Moreover, in series [2], the viability at 72 h, 1.25 ug/ml was 87%. The viability at 72 h, 5 ug/ml in [3] turned out to be 82%. Further, the viability at 72 h, 10 ug/ml in series [4] was 63%. For the same molecule, the viability at 72 h, 20 ug/ml in series [5] turned out to be 49%. Besides, the Activity (in the series with Serum; in series [6]) was 95% in each case. For the same molecule, the half-life in [7] is 24 h; in [8], 3.6 h. In [9], this molecule displayed a logD of 0.7. Moreover, the “Selectivity Index” value in [10] was found to be 22.
In series [1], `CC(C)(C)OC(=O)N1CCC[C@H]1C(=O)O/N=C1\c2ccccc2-c2c1c(-n1ccnc1)nc1ccc(Br)cc21` yielded an MIC of 0.39 mg/L (≈ 0.663 µM). Also, in [2], the viability at 72 h, 1.25 ug/ml worked out at 87%. Besides, in [3], the viability at 72 h, 5 ug/ml stood at 86%. Besides, in [4], the viability at 72 h, 10 ug/ml amounted to 74%. For the same molecule, the viability at 72 h, 20 ug/ml in series [5] turned out to be 78%. Further, the Activity in the series with Serum turned out to be 95%; in [6] it was 90%. The half-life in [7] was 24 h; in series [8] it was 12 h. In addition, the logD in series [9] was determined as 1.3. Also, the “Selectivity Index” value in [10] is more than 102.
Turning to `CCCCCCC(=O)O/N=C1\c2ccccc2-c2c1c(-n1ccnc1)nc1ccc(Br)cc21`, 0.36 mg/L (≈ 0.715 µM) was the least that counted as inhibitory in series [1] (MIC). Besides, the viability at 72 h, 1.25 ug/ml in series [2] was determined as 85%. In series [3], the viability at 72 h, 5 ug/ml was determined as 80%. The viability at 72 h, 10 ug/ml in [4] amounted to 67%. Besides, in series [5], the viability at 72 h, 20 ug/ml was determined as 60%. The Activity is 85% in the series with Serum and 95% in [6]. Further, the half-life was 192 h in series [7] and 48 h in series [8]. This molecule also showed a logD in series [9] of 1.5. In addition, the “Selectivity Index” value in [10] is more than 111.
In turn, `CC1(OC(=O)CC(F)(F)F)c2ccccc2-c2c1c(-n1ccnc1)nc1ccc(Br)cc21` (stereo not given) showed an MIC in series [1] of 0.5 mg/L (≈ 0.995 µM). Also, the viability at 72 h, 1.25 ug/ml in series [2] was 92%. Besides, the viability at 72 h, 5 ug/ml in [3] worked out at 80%. In addition, in series [4], the viability at 72 h, 10 ug/ml worked out at 62%. In series [5], the viability at 72 h, 20 ug/ml came out at 26%. In addition, in [6], the Activity worked out at 96%. Also, the half-life is 480 h in series [7] and 24 h in [8]. Further, the logD in series [9] is 1.8. Also, in [10], the “Selectivity Index” value is given as 22.4.
Regarding `CC(C)(C)OC(=O)NC(Cc1cccc(F)c1)C(=O)O/N=C1\c2ccccc2-c2c1c(N1CCN(c3ccccn3)CC1)nc1ccc(Br)cc21` (stereo not given), in series [1], the MIC stood at 2.98 mg/L (≈ 3.96 µM). The viability at 72 h, 1.25 ug/ml in series [2] stood at 92%. Besides, in [3], the viability at 72 h, 5 ug/ml came out at 90%. Also, the viability at 72 h, 10 ug/ml in [4] worked out at 79%. Moreover, the viability at 72 h, 20 ug/ml in series [5] was 84%. The Activity (with Serum; in series [6]) was 95% each time. The half-life was 144 h in series [7] and 72 h in series [8]. This molecule also yielded a logD in [9] of 1.1. Besides, in series [10], the “Selectivity Index” value was more than 13.
As to `CCC(=O)O/N=C1\c2ccccc2-c2c1c(-n1ccnc1)nc1ccc(Br)cc21`, 0.29 mg/L (≈ 0.648 µM) was the least that counted as inhibitory in series [1] (MIC). The viability at 72 h, 1.25 ug/ml in series [2] stood at 84%. Moreover, in series [3], the viability at 72 h, 5 ug/ml amounted to 86%. The viability at 72 h, 10 ug/ml in [4] came out at 75%. Further, the viability at 72 h, 20 ug/ml in [5] is 67%. Also, the Activity in the series on Serum worked out at 90%; in series [6] it was 95%. Moreover, the half-life was 84 h in [7] and 48 h in [8]. Also, the logD in series [9] came to 1.2. The “Selectivity Index” value in series [10] is recorded as more than 137.
`CCCCCCCCC(=O)O/N=C1\c2ccccc2-c2c1c(-n1ccnc1)nc1ccc(Br)cc21` displayed an MIC in [1] of 0.39 mg/L (≈ 0.734 µM). The viability at 72 h, 1.25 ug/ml in series [2] amounted to 87%. Also, the viability at 72 h, 5 ug/ml in series [3] was determined as 85%. For the same molecule, in series [4], the viability at 72 h, 10 ug/ml came to 77%. In series [5], the viability at 72 h, 20 ug/ml was 72%. Moreover, the Activity (in the series on Serum; in series [6]) was 95% each time. For the same molecule, the half-life in series [7] is 72 h; in series [8] it was 24 h. For the same molecule, the logD in [9] was 1.9. Besides, the “Selectivity Index” value in series [10] was more than 102.
In [1], `CC(=O)O/N=C1\c2ccccc2-c2c1c(-n1ccnc1)nc1ccc(Br)cc21` returned an MIC of less than 0.2 mg/L. Moreover, the viability at 72 h, 1.25 ug/ml in series [2] is 87%. In addition, in series [3], the viability at 72 h, 5 ug/ml is 78%. Besides, the viability at 72 h, 10 ug/ml in [4] is 59%. Further, the viability at 72 h, 20 ug/ml in series [5] was 42%. Also, the Activity with Serum turned out to be 94%; in series [6] it was 95%. Moreover, the half-life in series [7] was 84 h; in [8], 48 h. In series [9], this molecule gave a logD of 1.1. The “Selectivity Index” value in [10] is more than 71.
As to `CCCC(=O)O/N=C1\c2ccccc2-c2c1c(-n1ccnc1)nc1ccc(Br)cc21`, the MIC in series [1] was less than 0.2 mg/L. In addition, the viability at 72 h, 1.25 ug/ml in [2] was 85%. Besides, in series [3], the viability at 72 h, 5 ug/ml stood at 88%. Also, in series [4], the viability at 72 h, 10 ug/ml came to 69%. Besides, in series [5], the viability at 72 h, 20 ug/ml was determined as 70%. For the same molecule, the Activity came to 90% in the series on Serum and 95% in [6]. Also, the values for the half-life in series [7] and in series [8] were 96 h and 36 h, respectively. The logD in series [9] was determined as 1.5. Further, in [10], the “Selectivity Index” value was more than 200.
In series [1], `CC(C)(C)OC(=O)NC(Cc1ccccc1)C(=O)O/N=C1\c2ccccc2-c2c1c(N1CCN(c3ccccn3)CC1)nc1ccc(Br)cc21` (stereo not given) had an MIC of 3.47 mg/L (≈ 4.73 µM). Also, in [2], the viability at 72 h, 1.25 ug/ml amounted to 87%. Further, in series [3], the viability at 72 h, 5 ug/ml was determined as 87%. The viability at 72 h, 10 ug/ml in [4] came to 71%. For the same molecule, in series [5], the viability at 72 h, 20 ug/ml was 73%. In addition, the Activity in the series on Serum was determined as 70%; in series [6], 98%. For the same molecule, the half-life in series [7] is 432 h; in series [8] it was 72 h. This molecule also yielded a logD in series [9] of 1.2. In [10], the “Selectivity Index” value was more than 12.
As to `CCCCC(=O)O/N=C1\c2ccccc2-c2c1c(-n1ccnc1)nc1ccc(Br)cc21`, inhibition of growth in [1] (MIC) required 0.28 mg/L (≈ 0.589 µM). Besides, in series [2], the viability at 72 h, 1.25 ug/ml worked out at 85%. The viability at 72 h, 5 ug/ml in series [3] came out at 82%. The viability at 72 h, 10 ug/ml in [4] turned out to be 75%. Besides, the viability at 72 h, 20 ug/ml in [5] is 51%. Further, the Activity (with Serum; in series [6]) was 90% each time. In addition, the half-life is 144 h in [7] and 72 h in series [8]. Also, the logD in series [9] is 1.6. The “Selectivity Index” value in series [10] worked out at 60.
